Series [1] can be described thus: Toxicity against human erythrocytes assessed as hemolytic rate after 1 hr by haemolytic assay. Type of series: cell-based, Erythrocyte. Particulars: read-out: Activity. Summed up:
(§1)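 Erythrocytes from blood banks suspended as a 2% saline suspension. Incubated 1 h with compound (50–0.419 µg/mL). Triton X (5 mg/mL) used as positive control. Absorbance read at 450 nm. ANOVA with Tukey test, p < 0.05.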

Series [2] can be described thus: Toxicity against human erythrocytes assessed as hemolytic potential after 1 hr by haemolytic assay. Type of series: cell-based, Erythrocyte. Particulars: read-out: Activity. A digest of the protocol: as §1
Series [3] can be described thus: Toxicity against human erythrocytes assessed as disruption of cell membrane after 1 hr by haemolytic assay. The class given is cell-based, Erythrocyte. A digest of the protocol:
as §1

Series [4] can be described thus: Pro-oxidant activity in H2O2-stimulated human erythrocyte membrane assessed as increase in hemolysis at >35 uM treated for 30 mins prior to H2O2 challenge measured after 3 hrs. The class given is ADME, cell-based. Summed up: (§2)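 Erythrocytes from blood-bank samples, washed in saline phosphate with 1 mM NaN3 at 4 °C, plasma and white cells removed. Preincubated with compound 30 min at 37 °C, then brought to 2% haematocrit in PBS. Stress induced by H2O2 (300 μM), 3 h at 37 °C. Absorbance read at 540 nm. Mean ± S.D. of three experiments in duplicate.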

Series [5] relates to Radical scavenging activity. Description: Antioxidant activity assessed as DPPH radical scavenging activity after 30 mins. Type of series: functional. A digest of the protocol:
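Compound (500–0.48 µg/mL) mixed with DPPH, held 30 min at 25 °C in the dark, absorbance read at 517 nm. AA% = 100 − [(ABS_T − ABS_B)×100/ABS_C], with a compound + ethanol blank and a DPPH + ethanol negative control.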
(DPPH is a stable violet radical that fades when it is reduced.)

Another series relates to Erythrocyte. Description: Antioxidant activity against H2O2-induced oxidative stress in human erythrocyte membrane at 12.5 to 100 uM treated for 30 mins prior to H2O2 challenge measured after 3 hrs. The class given is functional, cell membranes. Summed up:
as §2

The subject of series [6] is Mus musculus. Description: Acute toxicity in Swiss mouse assessed as depression at 2000 mg/kg, po administered as single dose measured during 14 days after drug exposure. The class given is organism-based. Details: dose 2000 mg/kg, route oral. Conditions: in vivo, 336 h. Summed up: (§3)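 Female Swiss mice (eight weeks old, specific pathogen-free, kept at 22 °C with food and water ad libitum, acclimatised five days) were tested under OECD Test Guideline 423. Each received a single dose by oral gavage, n = 3. The starting dose came from the ICCVAM prediction model using 3T3 neutral red uptake IC50. Animals were observed individually during the first 30 min and periodically over 24 h, especially the first 4 h, then daily for 14 days.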

Series [7] concerns Mus musculus. Description: Acute toxicity in Swiss mouse assessed as agitation at 2000 mg/kg, po administered as single dose measured during 14 days after drug exposure. Type of series: organism-based. More on the design: dose 2000 mg/kg, route oral. Particulars: in vivo, 336 h. Summed up:
as §3

Series [8] deals with Mus musculus. Description: Acute toxicity in Swiss mouse assessed as animal's death at 2000 mg/kg, po administered as single dose measured during 14 days after drug exposure. Particulars: in vivo, 336 h. The class given is organism-based. Details: dose 2000 mg/kg, route oral. Summed up: as §3
Series [9] can be described thus: Acute toxicity in po dosed Swiss mouse administered as single dose measured for 14 days after drug exposure. Conditions: in vivo. Type of series: organism-based. Summed up:
as §3

Series [10] in a line: Genotoxicity in human T lymphocytes assessed as proportion of cells with DNA damage at 100 uM after 1 hr by comet assay (reference value: 10%). Particulars: t-cell. Type of series: toxicity, cell-based.
Series [11] is described as follows: Genotoxicity in human T lymphocytes assessed as proportion of cells with DNA damage at 50 uM after 1 hr by comet assay (reference value: 10%). The class given is toxicity, cell-based. Particulars: t-cell.
A short description of series [12]: Genotoxicity in human T lymphocytes assessed as proportion of cells with DNA damage at 25 uM after 1 hr by comet assay (reference value: 10%). Particulars: t-cell. The class given is toxicity, cell-based.
Series [13] in a line: Genotoxicity in human T lymphocytes assessed as proportion of cells without DNA damage at 100 uM after 1 hr by comet assay (reference value: 90%). The class given is toxicity, cell-based. Particulars: t-cell.
A short description of series [14]: Genotoxicity in human T lymphocytes assessed as proportion of cells without DNA damage at 50 uM after 1 hr by comet assay (reference value: 90%). The class given is toxicity, cell-based. Conditions: t-cell.
Series [15] can be described thus: Genotoxicity in human T lymphocytes assessed as proportion of cells without DNA damage at 25 uM after 1 hr by comet assay (reference value: 90%). Conditions: t-cell. The class given is toxicity, cell-based.
The nature of series [16]: Myelosuppressive activity against Swiss mouse CFU-GM cells assessed as inhibition of cell growth and differentiation after 7 days. The class given is cell-based. Conditions: 168 h. A digest of the protocol:
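Swiss mouse bone marrow cells (1×10^5) in agar with 2× DMEM, mouse GM-CSF and bovine serum. Ethanolic compound solutions (534–4.17 μM) added, medium-only negative control. Incubated seven days, then CFU-GM colonies counted under 32× magnification. ANOVA.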

The record followed here is ChEMBL document CHEMBL2346605, “4-Nerolidylcatechol and its synthetic analogues: antioxidant activity and toxicity evaluation” (Eur J Med Chem, 2013).

In brackets after ≈: the same amount, converted by molar mass. Activity calls are given as the source filed them. The calls are words filed in the database; no cut-off is given here. Some results are limits rather than exact numbers.

`CC(C)=CCC/C(C)=C/CNc1cc(C)nn1C`: the figures for the hemolysis at 1 h in series [1] and in series [2] were over 5% and 75%, respectively. Besides, the IC50 (as a rule, the concentration that gives 50% inhibition) at 1 hr in [3] amounted to 1.76 µg/mL (≈ 7.11 µM). Further, the Activity result in [4] was “Toxic”. The outcome in series [5] was Active.
Regarding `CC(C)=CCC/C(C)=C/CNc1ccccc1`, the hemolysis at 1 h in series [1] was under 5%. For the same compound, the IC50 at 1 hr in [3] was under 0.419 µg/mL. For the same compound, the outcome (with Erythrocyte; in series [5]) was Active.
Turning to `CC(C)=CCC/C(C)=C/CNc1ccc(O)cc1`, the Activity result with Mus musculus [6] is “Toxic”; in the series with Mus musculus [7], “Toxic”; in the series on Mus musculus [8] it was “Non-toxic”; in series [10], 30%; in [11], 28%; in series [12], 22%. The Activity in series [13] is 70%; in series [14], 72%; in [15], 78%. For the same compound, the LD50 (commonly the dose expected to kill half of the subjects tested) at 336 h in series [9] is over 2000 mg/kg. In [16], the IC50 turned out to be 460 µM. For the same compound, the hemolysis at 1 h in series [1] is under 5%. Also, the IC50 at 1 hr in series [3] is under 0.419 µg/mL. Further, the outcome (in the series with Erythrocyte; in series [5]) was Active.
As for `CC(C)=CCC/C(C)=C/CNc1ccc2c(c1)OCO2`, the hemolysis at 1 h in [1] was under 5%. In series [3], the IC50 at 1 hr was determined as 18.3 µg/mL (≈ 67.1 µM). For the same compound, the result (with Erythrocyte; in series [5]) was Active.
With `CC(C)=CCC/C(C)=C/CN(c1ccc(O)cc1)S(C)(=O)=O`, the hemolysis at 1 h in series [1] is under 5%. Also, the IC50 at 1 hr in [3] was under 0.419 µg/mL. Further, the result in the series on Erythrocyte was Active.
